In ChEMBL document CHEMBL3632461 (J Med Chem, 2015):
pIC50: −log10 of the molar value.

Legend:
[1] = Plasma clearance in cynomolgus monkey at 1 mg/kg, iv and 3 or 5 mg/kg, po; type: ADME, organism-based, Macaca fascicularis
In short: (§1)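 Male CD-1 mice (25−35 g), cannulated Wistar-Han rats (250 g), beagle dogs (12 kg) and cynomolgus monkeys (7 kg), fasted overnight and fed 1.0 or 2.0 h after dosing. iv 1 mg/kg in saline or 12% sulfobutyl ether β-cyclodextrin; po 3 or 5 mg/kg in 0.5% methylcellulose. Parameters calculated from plasma concentration−time data; mean ± SD for n = 3, individual values for n = 2.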

[2] = Elimination half life in cynomolgus monkey at 1 mg/kg, iv and 3 or 5 mg/kg, po; type: ADME, organism-based, Macaca fascicularis; conditions: in vivo; in short: as §1
[3] = Fraction unbound in dog plasma at 2 uM by equilibrium dialysis method; type: ADME, cell-free, Canis lupus familiaris
In short: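 Compound at 2 μM in mouse, rat, dog, monkey or human plasma; unbound fraction measured by equilibrium dialysis and reported as a mean.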

Cytochrome P450 2D6 = Cytochrome P450 2D6 (Homo sapiens, UniProt P10635); test: Reversible inhibition of CYP2D6 dextromethorphan O-demethylase activity in human liver microsomes by LC-MS/MS analysis; type: ADME
In short: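 Reversible inhibition of the major CYP enzymes tested in human liver microsomes using established protocols.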

Chain of Cytochrome P450 2D6 (P10635 whole entry): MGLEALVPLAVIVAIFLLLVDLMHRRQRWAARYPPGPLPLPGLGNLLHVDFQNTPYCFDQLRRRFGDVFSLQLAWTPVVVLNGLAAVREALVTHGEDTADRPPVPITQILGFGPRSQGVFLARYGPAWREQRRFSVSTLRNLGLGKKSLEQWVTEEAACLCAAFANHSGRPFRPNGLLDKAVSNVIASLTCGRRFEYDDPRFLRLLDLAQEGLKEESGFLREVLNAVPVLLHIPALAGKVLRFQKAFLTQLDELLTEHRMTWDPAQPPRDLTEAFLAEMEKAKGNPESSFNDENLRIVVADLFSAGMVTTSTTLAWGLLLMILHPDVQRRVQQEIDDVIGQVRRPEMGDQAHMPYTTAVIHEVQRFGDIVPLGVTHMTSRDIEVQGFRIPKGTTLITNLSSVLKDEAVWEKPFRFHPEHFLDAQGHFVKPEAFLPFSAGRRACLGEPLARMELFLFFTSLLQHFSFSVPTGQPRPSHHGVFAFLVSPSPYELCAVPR

COc1ccc(Cl)cc1-c1cc(=O)[nH]c(=S)n1CC(N)=O [PF-06282999]
clearance [1]: 10.3 mL/min/kg | half-life [2]: 3.28 h | fraction unbound at 2 µM [3]: 0.46 | pIC50 (Cytochrome P450 2D6): < 4.00
